Measurements from ChEMBL document CHEMBL5385937.
Calls of active or inactive are those of the source. No cut-off for these calls is given here.

Tests used:
[1] = target: Indoleamine 2,3-dioxygenase 1 (Homo sapiens) (UniProt P14902); assay: Inhibition of recombinant human IDO1 expressed in Escherichia coli BL21(DE3) preincubated for 40 mins followed by Trp addition and measured after 60 mins by LC-MS analysis; details: time 100.0 min
[2] = target: Indoleamine 2,3-dioxygenase 1 (Homo sapiens) (UniProt P14902); assay: Inhibition of IDO1 in human BXPC-3 cells assessed as increase in Trp level at 10 uM incubated for 48 hrs in presence of IFNgamma by LC-MS analysis; format: cell-based
Summary of the method: (§1)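 BxPC-3 cells were seeded at 20,000/well in phenol-red-free medium. After 24 h, 50 ng/mL IFN-γ and 380 μM Trp were added together with compound for 48 h. Supernatant was acidified with trichloroacetic acid (7% final), kept 15 min at room temperature and centrifuged. Kyn and Trp were quantified by HPLC-MS/MS.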

[3] = target: Indoleamine 2,3-dioxygenase 1 (Homo sapiens) (UniProt P14902); assay: Inhibition of IDO1 in human BXPC-3 cells assessed as reduction in IFNgamma induced kynurenine level at 10 uM incubated for 48 hrs by LC-MS analysis; format: cell-based; summary of the method: as §1
[4] = target: Indoleamine 2,3-dioxygenase 1 (Homo sapiens) (UniProt P14902); assay: Inhibition of IDO1 in human BXPC-3 cells assessed as reduction in IFNgamma induced Trp level at 5 mM pretreated with IFNgamma for 24 hrs followed by compound addition for 30 mins prior to Trp addition and measured after 30 mins by HPLC-MS/MS analysis; format: cell-based; details: time 25.0 hrs
Summary of the method: (§2)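 BxPC-3 cells were kept in Trp-free RPMI for 48 h, then given 50 ng/mL IFN-γ with starvation continued another 24 h. Medium was replaced by Trp-free medium containing compound for 30 min. 50 μM Trp was then added for 30 min. Supernatant Trp was measured by HPLC-MS/MS after 7% trichloroacetic acid precipitation; mean ± SD, n = 3.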

[5] = target: T1, Bifunctional epoxide hydrolase 2 (Homo sapiens) (UniProt P34913); details: HAP1, dose 500.0 nM
T1 sequence (whole entry): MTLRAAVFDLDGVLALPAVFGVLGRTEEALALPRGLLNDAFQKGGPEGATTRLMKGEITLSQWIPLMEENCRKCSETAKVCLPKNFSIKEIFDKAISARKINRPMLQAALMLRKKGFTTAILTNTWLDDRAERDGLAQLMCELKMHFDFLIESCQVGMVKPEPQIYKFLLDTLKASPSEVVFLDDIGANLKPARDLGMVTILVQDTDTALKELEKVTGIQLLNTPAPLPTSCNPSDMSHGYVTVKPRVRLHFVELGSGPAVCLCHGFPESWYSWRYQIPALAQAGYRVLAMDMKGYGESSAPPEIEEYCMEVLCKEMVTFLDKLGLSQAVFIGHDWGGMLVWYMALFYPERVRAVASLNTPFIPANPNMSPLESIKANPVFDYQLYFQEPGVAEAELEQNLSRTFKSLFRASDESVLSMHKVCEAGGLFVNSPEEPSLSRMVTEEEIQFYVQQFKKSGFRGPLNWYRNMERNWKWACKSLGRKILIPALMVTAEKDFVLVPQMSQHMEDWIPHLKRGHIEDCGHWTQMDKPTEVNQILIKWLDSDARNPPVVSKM

[6] = target: Indoleamine 2,3-dioxygenase 1 (Homo sapiens) (UniProt P14902); assay: Inhibition of IDO1 in human BXPC-3 cells assessed as reduction in IFNgamma induced Trp level at 5 uM pretreated with IFNgamma for 24 hrs followed by compound addition for 30 mins prior to Trp addition and measured after 30 mins by HPLC-MS/MS analysis; format: cell-based; details: time 25.0 hrs; summary of the method: as §2
[7] = target: Indoleamine 2,3-dioxygenase 1 (Homo sapiens) (UniProt P14902); assay: Inhibition of IDO1 in HEK293T cells assessed as reduction in IFNgamma induced IDO1 protein expression incubated for 48 hrs; format: cell-based
[8] = target: Indoleamine 2,3-dioxygenase 1 (Homo sapiens) (UniProt P14902); assay: Inhibition of IDO1 in human HeLa cells assessed as reduction in IFNgamma induced IDO1 mRNA expression level incubated for 24 hrs by qPCR analysis; format: cell-based
Summary of the method: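 HeLa cells were plated at 250,000/well and grown 24 h, then treated with 50 ng/mL IFN-γ plus compound for 24 h. Total RNA was extracted with on-column DNase digestion, and cDNA was made from 800 ng RNA. IDO1 mRNA was quantified by qPCR; mean ± SD, n = 3.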

[9] = target: Indoleamine 2,3-dioxygenase 1 (Homo sapiens) (UniProt P14902); assay: Inhibition of IDO1 in human HeLa cells assessed as reduction in IFNgamma induced IDO1 protein expression level incubated for 24 hrs by immunoblotting analysis; format: cell-based
Summary of the method: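 HeLa cells were plated at 250,000/well and grown 24 h, then exposed to 50 ng/mL IFN-γ and compound for 24 h. Cells were lysed in Laemmli buffer and 20–100 μg protein was resolved on 10% gels. Blots were probed with anti-IDO1 (1:5,000) and IRDye secondaries. IDO1 was normalized to vinculin; mean ± SD, n = 4.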

Sequence of Indoleamine 2,3-dioxygenase 1 (Homo sapiens) (P14902 whole entry, looked up): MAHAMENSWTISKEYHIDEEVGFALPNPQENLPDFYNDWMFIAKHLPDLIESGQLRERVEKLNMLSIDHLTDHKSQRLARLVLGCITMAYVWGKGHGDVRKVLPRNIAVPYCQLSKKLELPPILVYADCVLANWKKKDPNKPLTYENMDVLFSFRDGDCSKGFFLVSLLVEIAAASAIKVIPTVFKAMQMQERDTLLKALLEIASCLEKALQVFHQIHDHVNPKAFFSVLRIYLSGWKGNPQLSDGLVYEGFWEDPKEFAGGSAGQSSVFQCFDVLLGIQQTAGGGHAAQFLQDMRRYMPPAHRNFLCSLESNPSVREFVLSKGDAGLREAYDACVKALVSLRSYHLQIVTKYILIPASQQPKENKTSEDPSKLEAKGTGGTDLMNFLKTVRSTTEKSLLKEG

For O=C(c1cn(CCOc2ccc3c(c2)OCO3)c2ccc(Br)cc12)C(F)(F)F, the inhibition [1] was “inactive”, the inhibition [2] was “Dose-Dependent Effect” and the inhibition [3] was “Active”.

With CC(C)C[C@H](N)C(=O)O the inhibition [4] was “Active”.

For NS(=O)(=O)NCCNc1nonc1/C(=N/O)Nc1ccc(F)c(Br)c1, the inhibition [5] was “Active”.

With O=C(Cn1cc(C(=O)C(F)(F)F)c2cc(Br)ccc21)NC1CCCCCC1 the inhibition [6] was “inactive”, the inhibition [7] was “inactive” and the inhibition [8] was “inactive”. The inhibition [1] was “inactive” and the inhibition [9] was “inactive”.
